In PubChem BioAssay:
Inconclusive results are not listed.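 The calls were made as follows, unless noted: active = cell viability at or below a set limit in both duplicate runs, the limit being the all-compound median minus 4 SD (cut at about 23% in these data, passing the limit was not always enough); inconclusive = no clear call, values can overlap the other calls; inactive = the rest.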

Key:
[1] = OD615 S. cerevisiae growth inhibition, permissive medium, pilot counter-assay, permissive growth control for S. cerevisiae lifespan shortening project (AID 705;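 active = growth inhibition above 25% in both replicates, a cutoff set 3 SD above the mean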); settings: OD615, 24 h, at 10 µM, active compounds read high
In short: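 assay system = Saccharomyces cerevisiae strain carrying genetically modified DeaD replicative-lifespan system | technique = absorbance (optical density) at 615 nm | buffer or medium = permissive raffinose/galactose medium | timing = cells pre-grown 4 h, then 24 h compound exposure, 30 °C humidified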

[2] = Restrictive medium S. cerevisiae growth inhibition, OD615, pilot screen of yeast lifespan reduction project, restrictive growth control (AID 706;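 active = growth inhibition above a set limit, 3 SD over mean compound inhibition, in both replicates, cut at about 43% in these data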;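 also: modified DeaD lifespan yeast strain shifted to restrictive glucose medium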); settings: OD615, 48 h, at 10 µM, active compounds read high
In short: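 System: modified S. cerevisiae. Buffer or medium: CSMM-D glucose medium. Incubation: 4 h pre-growth plus 48 h compound exposure, 30 °C. Detection: absorbance (optical density) measured at 615 nm.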

[3] = viability gain of MRP-1-high H69AR cells under doxorubicin, pilot screen, MRP-1 activator project, CellTiter-Glo, duplicate (AID 807;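 active = viability increase at or above a cutoff of the median across tested compounds plus 3 SD, cut at about 8.5% in these data, passing the limit was not always enough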;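 also: compound pretreatment 18-22 h then 72 h combined with doxorubicin; 0% = doxorubicin alone and 100% = vehicle without doxorubicin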); settings: H69AR viability with doxorubicin, CellTiter-Glo luminescence; at 10 µM; active compounds read high
[4] = growth suppression of beta-catenin knockout HCT116, pilot screen, human colon tumor cells (AID 823); settings: CellTiter-Glo, 60 h, at 10 µM, active compounds read low;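 also: 0% = wells killed by 20 µM Hyamine and 100% = untreated DMSO cell wells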
[5] = growth suppression of PTEN-deleted HCT116, pilot screen, cell-based, HCT116 clonal line, CellTiter-Glo (AID 824;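 active = viability at or below 27.92% in each of two runs, the all-compound median minus 4 SD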;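 also: 0% = 20 µM Hyamine control and 100% = vehicle cell control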); settings: 60 h, at 10 µM, active compounds read low
[6] = inhibitors of the yeast RAM network, pilot screen, dse1pr::URA3 reporter, 5-FOA selection (AID 869;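 active = inhibition over a set limit, the all-compound mean plus 3 SD, in both replicate runs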;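 also: 0% = DMSO wells with no growth and 100% = 10 µM 1-NA-PP1 with full growth; RAM network block rescues cells from 5-FOA so hits raise OD615 growth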); settings: S. cerevisiae dse1pr::URA3 5-FOA growth, OD615, 2 d; at 10 µM; active compounds read high; strain carries analog-sensitive mutant Cbk1 kinase
[7] = RAM signaling pathway blockade in yeast – S. cerevisiae, Pdr1DBD-CYC8 efflux-inhibited sensitized strain, primary screen (AID 1298;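 active = RAM network inhibition above 8.4% in each of two replicates, 3 SD over the compound average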;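 also: 0% = DMSO untreated cells without growth and 100% = 10 µM 1-NA-PP1 full growth; higher means more yeast growth rescued from 5-FOA killing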); settings: S. cerevisiae cbk1-as DSE1-URA3 strain, 5-FOA growth OD615, 2 d; at 50 µM; active compounds read high

CCOC(=O)N1CCN(C(c2ccc(C)cc2)c2sc3nc(C)nn3c2O)CC1 (centres undefined)
inactive: growth inhibition [1] 2.26% | growth inhibition [2] 4.33% | viability increase [3] -0.59% | viability [4] 108% | viability [5] 102% | inhibition [6] 0.185% | RAM network inhibition [7] 0.28%

COc1nc(Nc2ccc(C(C)=O)cc2)nc(OC)n1
inactive: growth inhibition [1] 0.42% | growth inhibition [2] -4.17% | viability increase [3] -4.04% | viability [4] 99.5% | viability [5] 97.9% | inhibition [6] 1.75% | RAM network inhibition [7] 6.28%

Cc1onc(-c2ccccc2Cl)c1C(=O)N1CCCCC1C(=O)O (centres undefined)
inactive: growth inhibition [1] 0.56% | growth inhibition [2] -2.38% | viability increase [3] -1.22% | viability [4] 96.6% | viability [5] 98.6% | inhibition [6] 0.055% | RAM network inhibition [7] 4.06%

Cn1cc(SCC(=O)Nc2ccc3c(c2)OCO3)c2ccccc21
inactive: growth inhibition [1] -6.75% | growth inhibition [2] -9.39% | viability increase [3] -2.72% | viability [4] 100% | viability [5] 92.9% | inhibition [6] 1.69% | RAM network inhibition [7] 2.23%

Cc1noc(NS(=O)(=O)c2ccc(NC(=O)CSc3nc4c(cc3C#N)CCCC4)cc2)c1C
inactive: growth inhibition [1] 2.36% | growth inhibition [2] 3.98% | viability increase [3] 0.62% | viability [4] 109% | viability [5] 101% | inhibition [6] 2.52% | RAM network inhibition [7] 2.9%

CN1C(=O)CC(N2CCN(c3ncccn3)CC2)C1=O (centres undefined)
inactive: growth inhibition [1] 1.35% | growth inhibition [2] -4.12% | viability increase [3] 0.31% | viability [4] 103% | viability [5] 100% | inhibition [6] 0.77% | RAM network inhibition [7] 5.07%

O=S(=O)(Nc1ccc(-c2nc3cccnc3s2)cc1)c1cccs1
inactive: growth inhibition [1] -4.44% | growth inhibition [2] -6.65% | viability increase [3] -1.73% | viability [4] 110% | viability [5] 95.6% | inhibition [6] 1.79% | RAM network inhibition [7] 3.74%

CCCNC(=O)Nc1cc(OCC)c(N2CCOCC2)cc1OCC
inactive: growth inhibition [1] -0.41% | growth inhibition [2] 6.55% | viability increase [3] -1.37% | viability [4] 99.6% | viability [5] 105% | inhibition [6] 1.57% | RAM network inhibition [7] 0.87%

Cc1ccc(-c2cc(C(F)(F)F)n3ncc(C(=O)NCc4ccco4)c3n2)cc1
inactive: growth inhibition [1] -5.88% | growth inhibition [2] -12.6% | viability increase [3] -5.85% | viability [4] 74% | viability [5] 75.4% | inhibition [6] 2.67% | RAM network inhibition [7] 3.41%

CSc1cccc(NC(=O)CN2C(=O)c3ccccc3S2(=O)=O)c1
inactive: growth inhibition [1] -2.94% | growth inhibition [2] 3.68% | viability increase [3] -0.41% | viability [4] 106% | viability [5] 101% | inhibition [6] 0.095% | RAM network inhibition [7] 0.05%

Cc1cc(NC(=O)CSc2nnc(Cn3c(=O)sc4ccccc43)n2-c2ccccc2C)no1
inactive: growth inhibition [1] -0.97% | growth inhibition [2] -2.43% | viability increase [3] -1.05% | viability [4] 89% | viability [5] 87% | inhibition [6] 1.27% | RAM network inhibition [7] 7.59%

COC(=O)CCC(=O)Nc1ccc(NC(=O)CCC(=O)OC)cc1
inactive: growth inhibition [1] -0.195% | growth inhibition [2] 0.195% | viability increase [3] -1.73% | viability [4] 103% | viability [5] 96.9% | inhibition [6] 1.73% | RAM network inhibition [7] 0.97%

Cc1c(=O)n(OCc2ccccc2)c2ccccc2[n+]1[O-]
inactive: growth inhibition [1] -0.885% | growth inhibition [2] 1.5% | viability increase [3] -3.92% | viability [4] 95.9% | viability [5] 95.8% | inhibition [6] 0.09% | RAM network inhibition [7] 9.74%

Cc1ccc(-n2c(=O)[nH]cc(C(=O)Nc3ccc4c(c3)OCO4)c2=O)cc1C
inactive: growth inhibition [1] -15.8% | growth inhibition [2] -15% | viability increase [3] 0.27% | viability [4] 107% | viability [5] 94.8% | inhibition [6] 1.78% | RAM network inhibition [7] 3.26%

COc1ccc(Cc2nc(-c3ccc(Br)o3)no2)cc1OC
inactive: growth inhibition [1] -14.4% | growth inhibition [2] -3.81% | viability increase [3] -0.22% | viability [4] 92.2% | viability [5] 81.2% | inhibition [6] 0.995% | RAM network inhibition [7] 4.17%

NC(=O)C1CCN(c2ncnc3c2c(-c2ccccc2)cn3-c2ccccc2)CC1
inactive: growth inhibition [1] -2.17% | growth inhibition [2] 8.02% | viability increase [3] -4.62% | viability [4] 81.3% | viability [5] 81.9% | inhibition [6] -0.35% | RAM network inhibition [7] 3.9%

CCOC(=O)c1sc(N)nc1-c1ccccc1
inactive: growth inhibition [1] -5.04% | growth inhibition [2] 1.07% | viability increase [3] -2.29% | viability [4] 101% | viability [5] 94.5% | inhibition [6] 2.48% | RAM network inhibition [7] -2.06%

Cc1cc(C)cc(-n2cc3c(=O)n(C)c(=O)n(C)c3c2)c1
inactive: growth inhibition [1] -6.43% | growth inhibition [2] -0.345% | viability increase [3] -1.71% | viability [4] 102% | viability [5] 103% | inhibition [6] 0.155% | RAM network inhibition [7] 2.55%

O=C(CCN1C(=O)c2ccccc2C1=O)Nc1ccncc1
inactive: growth inhibition [1] 0.69% | growth inhibition [2] -3.13% | viability increase [3] 3.4% | viability [4] 98.5% | viability [5] 105% | inhibition [6] 1.6% | RAM network inhibition [7] 1.47%

Clc1ccccc1OCCN1CCCCC1
inactive: growth inhibition [1] -14.4% | growth inhibition [2] -20.6% | viability increase [3] 0.57% | viability [4] 85.5% | viability [5] 96.2% | inhibition [6] 0.6% | RAM network inhibition [7] 6.74%

COc1ccc(N2C(=O)C3CCCN3C2c2ccc(Cl)cc2)cc1 (centres undefined)
inactive: growth inhibition [1] -6.21% | growth inhibition [2] -6.83% | viability increase [3] -2.6% | viability [4] 101% | viability [5] 95.5% | inhibition [6] 1.7% | RAM network inhibition [7] 2.27%

COc1ccc(-c2cn3c(C)c(C(=O)Nc4ccncc4)sc3n2)cc1
inactive: growth inhibition [1] -4.55% | growth inhibition [2] -15.3% | viability increase [3] -3.37% | viability [4] 102% | viability [5] 90.1% | inhibition [6] 3.6% | RAM network inhibition [7] 5.99%

CCOC(=O)C1=C(O)/C(=C/N(C)C)N=C1C
inactive: growth inhibition [1] 4.34% | growth inhibition [2] 5.5% | viability increase [3] -0.31% | viability [4] 103% | viability [5] 106% | inhibition [6] 3.19% | RAM network inhibition [7] 0.56%

COc1ccc(NC(=O)Cc2nc3ccccc3[nH]2)cc1
inactive: growth inhibition [1] 0.43% | growth inhibition [2] 6.96% | viability increase [3] -1.06% | viability [4] 58.9% | viability [5] 92.5% | inhibition [6] 0.695% | RAM network inhibition [7] -1.49%

COC(=O)c1ccc(CSc2nc3c(c(=O)n2-c2ccc(F)cc2)SCC3)o1
inactive: growth inhibition [1] -7.83% | growth inhibition [2] -16.6% | viability increase [3] -3.02% | viability [4] 83.7% | viability [5] 81.3% | inhibition [6] 1.3% | RAM network inhibition [7] 1.52%

CC(=O)c1c(NCc2ccccc2)nc(=O)n(-c2ccccc2)c1C
inactive: growth inhibition [1] -4.12% | growth inhibition [2] 4.42% | viability increase [3] -1.28% | viability [4] 94.7% | viability [5] 97% | inhibition [6] 1.98% | RAM network inhibition [7] 4.07%

COc1cccc(C2CC(c3ccc(Cl)cc3)Nc3nc(N)nn32)c1 (centres undefined)
inactive: growth inhibition [1] 4.02% | growth inhibition [2] 11.4% | viability increase [3] 3.49% | viability [4] 91.4% | viability [5] 83% | inhibition [6] 1.92% | RAM network inhibition [7] 6.11%

O=C(CSCc1ccc(Cl)cc1)c1ccco1
inactive: growth inhibition [1] -9.9% | growth inhibition [2] 0.15% | viability increase [3] 0.59% | viability [4] 96.5% | viability [5] 89.8% | inhibition [6] 0.695% | RAM network inhibition [7] 2.59%

CCCSC1=C(C#N)C(c2ccc(O)c(OC)c2)CC(=O)N1 (centres undefined)
inactive: growth inhibition [1] -14.9% | growth inhibition [2] -22.5% | viability increase [3] -2.92% | viability [4] 104% | viability [5] 101% | inhibition [6] 1.66% | RAM network inhibition [7] 1.36%

COC(=O)C1=C(C)Nc2nc(-c3ccccc3)nn2C1c1ccc(C)o1 (centres undefined)
inactive: growth inhibition [1] -4.19% | growth inhibition [2] 12.3% | viability increase [3] -4.23% | viability [4] 78.3% | viability [5] 76.1% | inhibition [6] 2.19% | RAM network inhibition [7] 1.2%

O=C1CN(C(=O)c2ccc(Br)o2)C(c2ccccc2)c2cc(F)ccc2N1 (centres undefined)
inactive: growth inhibition [1] -12.5% | growth inhibition [2] -28% | viability increase [3] -5.91% | viability [4] 84.9% | viability [5] 78.7% | inhibition [6] 1.08% | RAM network inhibition [7] 2.36%

O=C(Nc1nnc(-c2ccc3c(c2)CCCC3)o1)C1CCCCC1
inactive: growth inhibition [1] -16.5% | growth inhibition [2] -4.87% | viability increase [3] -2.6% | viability [4] 64.5% | viability [5] 62% | inhibition [6] 3.24% | RAM network inhibition [7] 4.48%

CCn1cc(Cl)c(C(=O)Nc2nc3ccccc3n2CCN2CCCCC2)n1
inactive: growth inhibition [1] -5% | growth inhibition [2] 13.4% | viability increase [3] -4.57% | viability [4] 88.8% | viability [5] 92.2% | inhibition [6] 0.905% | RAM network inhibition [7] 2.98%

Cc1sc2ncnc(NCCCO)c2c1C
inactive: growth inhibition [1] -16.1% | growth inhibition [2] -8.24% | viability increase [3] -1.72% | viability [4] 103% | viability [5] 90.5% | inhibition [6] 0.945% | RAM network inhibition [7] 5.49%

Cc1cccn2c(=O)c3cc(C(=O)NC4CCS(=O)(=O)C4)sc3nc12 (centres undefined)
inactive: growth inhibition [1] -6% | growth inhibition [2] 1.39% | viability increase [3] -2.99% | viability [4] 101% | viability [5] 97.2% | inhibition [6] 2.06% | RAM network inhibition [7] 0.09%

Cc1ccc(S(=O)(=O)N2CCC(C(=O)N[C@@H](C)C(=O)NC3CCCCC3)CC2)cc1
inactive: growth inhibition [1] -10.2% | growth inhibition [2] -17.1% | viability increase [3] 3.71% | viability [4] 97.7% | viability [5] 99.8% | inhibition [6] 2.49% | RAM network inhibition [7] 4.41%

COC(=O)C1CCN(C(=O)c2ccccc2NC(C)=O)CC1
inactive: growth inhibition [1] -12% | growth inhibition [2] -16.4% | viability increase [3] -0.52% | viability [4] 101% | viability [5] 99.6% | inhibition [6] -0.23% | RAM network inhibition [7] 2.21%
